# Experiments:
# [1] = system: Escherichia coli; test: (§1) In vitro antibacterial activity against Escherichia coli NHJ JC-2; assay type: functional, escherichia colin
# Procedure, shortened: (§2)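 MIC measured by 2-fold serial agar dilution. The growth medium is given as Mueller–Hinton agar in the text and as sensitivity test agar in the table footnote. Value reported in µg/mL.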
# [2] = system: Pseudomonas aeruginosa; test: In vitro antibacterial activity against Pseudomonas aeruginosa IFO 3445; assay type: functional; procedure, shortened: as §2
# [3] = system: Staphylococcus epidermidis; test: In vitro antibacterial activity against Staphylococcus epidermidis IAM 1296; assay type: functional; procedure, shortened: as §2
# [4] = system: Proteus vulgaris; test: In vitro antibacterial activity against Proteus vulgaris OX-19; assay type: functional; procedure, shortened: as §2
# [5] = system: Klebsiella pneumoniae; test: In vitro antibacterial activity against Klebsiella pneumoniae PCI-602; assay type: functional; procedure, shortened: as §2
# [6] = Acute toxicity on oral administration in mice; assay type: organism-based; conditions: mouse, in vivo
# Procedure, shortened: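 ddY male mice (20–25 g, five per group) were dosed orally with a suspension in 0.5% sodium carboxymethylcellulose. LD50 was determined 7 days later by the Weil method.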
# [7] = system: Staphylococcus aureus; test: In vitro antibacterial activity against Staphylococcus aureus FDA 209P JC-1; assay type: functional; procedure, shortened: as §2
# [8] = system: Staphylococcus aureus; test: In vitro antibacterial activity against […] aureus IID 803 -; assay type: functional; procedure, shortened: as §2
# [9] = system: Salmonella typhimurium; test: In vitro antibacterial activity against Salmonella Typhimurium IID 971; assay type: functional, Salmonella enterica subsp. enterica serovar Typhimurium; conditions: Salmonella enterica; procedure, shortened: as §2
# [10] = system: Escherichia coli; test: In vitro antibacterial activity against Escherichia coli KC-14
# [11] = Acute toxicity on intravenous injection in mice; assay type: organism-based; conditions: mouse, in vivo
# Procedure, shortened: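 ddY male mice (20–25 g, five per group) given compound by intravenous injection. Compound was dissolved in 1 N NaOH, then brought up in phosphoric acid–saline buffer (pH 7.2). LD50 was determined 7 days later by the Weil method.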
# [12] = system: Serratia marcescens; test: (§3) In vitro antibacterial activity against Serratia; assay type: functional; procedure, shortened: as §2
# [13] = system: Bacillus subtilis; test: In vitro antibacterial activity against Bacillus subtilis ATCC 6633; assay type: functional; procedure, shortened: as §2
# [14] = system: Escherichia coli; test: as §1; assay type: functional, escherichia colin; remark: listed apart in the source
# Procedure, shortened: (§4)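 MIC by 2-fold agar dilution on sensitivity test agar (Mueller–Hinton agar per text), in µg/mL.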
# [15] = system: Escherichia coli; test: In vivo antibacterial activity against Escherichia coli KC-14 (po); assay type: functional
# Procedure, shortened: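 Oral protection test in mice infected with E. coli KC-14. Compound suspended in 0.5% sodium CMC and given orally 1 h after infection. ED50 (mg/kg) calculated from cumulative mortality on day 7 after infection by the shortened Weil method, with 95% confidence limits.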
# [16] = system: Staphylococcus aureus; test: In vitro antibacterial activity against Staphylococcus aureus FDA […] JC-1; assay type: functional; procedure, shortened: as §4
# [17] = system: Serratia; test: as §3; assay type: functional; procedure, shortened: as §4
# [18] = Concentration of liberated compound in serum after 120 min at the dose of 50 mg/kg (po).; assay type: functional, organism-based; parameters: dose 50 mg/kg
# Procedure, shortened: (§5)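 ddY male mice (20–25 g, five per group) got 50 mg/kg orally as a 0.5% CMC suspension and were killed by bleeding at 30, 60, 120 or 240 min. Serum was taken after centrifugation at 3000 rpm, 20 min, 4 °C, and deproteinised with 5% aqueous trichloroacetic acid. The released parent quinolone was measured by HPLC with UV detection on an ODS column. Mean ± SE.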
# [19] = Concentration of liberated compound in serum after 30 min at the dose of 50 mg/kg (po).; assay type: ADME, organism-based; parameters: dose 50 mg/kg; conditions: in vivo, 0.5 h
# Procedure, shortened: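 ddY male mice (20–25 g, five per group) given 50 mg/kg orally as a suspension in 0.5% CMC and killed by bleeding at 30 min. Serum was separated by centrifugation (3000 rpm, 20 min, 4 °C) and deproteinized with 5% aqueous trichloroacetic acid. Liberated NFLX was quantified by reversed-phase (ODS) HPLC with UV detection. Values are mean ± SE.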
# [20] = Concentration of liberated compound in serum after 60 min at the dose of 50 mg/kg (po).; assay type: functional, organism-based; parameters: dose 50 mg/kg; procedure, shortened: as §5
# [21] = Concentration of liberated compound in serum after 240 min at the dose of 50 mg/kg (po).; assay type: functional, organism-based; parameters: dose 50 mg/kg; procedure, shortened: as §5
Compound,MIC [2] [µg/mL],MIC [3] [µg/mL],MIC [4] [µg/mL],MIC [5] [µg/mL],LD50 [6] [mg/kg],MIC [8] [µg/mL],MIC [9] [µg/mL],MIC [10] [µg/mL],LD50 [11] [mg/kg],MIC [12] [µg/mL],MIC [13] [µg/mL],MIC [14] [µg/mL],ED50 [15] [mg/kg],MIC [16] [µg/mL],MIC [17] [µg/mL],further results
CCn1cc(C(=O)O)c(=O)c2cc(F)c(N3CCN(O)CC3)cc21,12.5,6.25,0.05,0.05,> 4000,1.56,0.1,0.39,> 500,3.13,0.2,–,–,–,–,MIC [1]: 1.56 µg/mL; MIC [7]: 0.78 µg/mL
O=C(O)c1cn(C2CC2)c2cc(N3CCN(O)CC3)c(F)cc2c1=O,1.56,1.56,0.05,0.025,> 4000,0.78,0.025,0.025,–,0.78,0.39,0.1,0.37,0.39,–,–
O=C(O)c1cn(C2CC2)c2cc(N3CCNCC3)c(F)cc2c1=O [CIPROFLOXACIN],0.78,1.56,0.05,0.025,–,0.78,0.025,0.0125,–,–,0.39,–,0.84,0.39,0.2,–
CCn1cc(C(=O)O)c(=O)c2cc(F)c(N3CCNCC3)cc21 [NORFLOXACIN],1.56,3.13,0.1,0.1,> 4000,1.56,0.05,0.2,314,–,0.39,0.2,–,0.39,0.39,Concentration [18]: 1.09 µg/mL; Concentration [19]: 4140 ng/mL; Concentration [20]: 2.8 µg/mL; Concentration [21]: 0.47 µg/mL

# Reference: ChEMBL document CHEMBL1124996, “Synthesis of antimicrobial agents. 3. Syntheses and antibacterial activities of 7-(4-hydroxypiperazin-1-yl)quinolones” (J Med Chem, 1990)
